High-throughput results: PubChem, The Scripps Research Institute Molecular Screening Center
The list is not random: actives were taken first. Their share in the collection is about 2.3%.
bovine MsrA act – bovine MsrA enzyme activators, primary screen, biochemical, absorbance, HTS; Methionine sulfoxide reductase A (Bos taurus); purified bovine MsrA, absorbance read-out; activation, % at 10.6 µM; actives 0.3% (n = 360,000); in the data active means activation above about 7.5%;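 further: 0% = vehicle and 100% = reference activator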
MC4R barr agon – MC4R agonists recruiting beta-arrestin, primary screen, cell-based, luminescence, agonist arm of biased-ligand search; AID 540308, 2011; activation, % at 8.9 µM; U2OS MC4R beta-arrestin complementation; percent of melanotan II response, DMSO zero; actives 0.98% (n = 360,000);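 active means activation above a per-plate cutoff, the mean activation of sample wells on that plate plus 3 SD, cut at about 8% in these data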
Target sequence (P32245 whole entry, looked up): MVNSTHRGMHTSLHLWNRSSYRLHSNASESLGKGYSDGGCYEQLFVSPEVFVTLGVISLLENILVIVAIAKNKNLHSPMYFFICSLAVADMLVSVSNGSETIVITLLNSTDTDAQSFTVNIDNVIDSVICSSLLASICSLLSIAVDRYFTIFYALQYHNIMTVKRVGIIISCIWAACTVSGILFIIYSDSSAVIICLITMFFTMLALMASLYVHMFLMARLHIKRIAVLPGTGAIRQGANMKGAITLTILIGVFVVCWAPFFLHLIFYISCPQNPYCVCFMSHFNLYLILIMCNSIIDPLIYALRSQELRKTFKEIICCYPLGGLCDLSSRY
MC4R antagonist – MC4R antagonists of cAMP signaling, primary screen, cell-based, TR-FRET, antagonist arm of biased-ligand search; actives 0.48% (n = 360,000); MC4R-expressing cells, MTII-stimulated cAMP, LANCE TR-FRET; inhibition, % at 6.5 µM;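 active means inhibition above its plate's cutoff, the mean of tested wells on that plate plus 3 SD, cut at about 29% in these data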;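 further: 0% = Melanotan II alone and 100% = Melanotan II plus saturating MCL0020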
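Material – human MC4R-expressing U2OS cells · Repeats – no replicates · Detection – TR-FRET with Eu-cAMP and labeled anti-cAMP, 671 nm · Times – compound 30 min, challenge 1 h, detection 1 h · Compound – single nominal compound dose of 6.5 µM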
MsrA inh – bovine MsrA enzyme inhibitors, primary screen, biochemical, absorbance, HTS; Methionine sulfoxide reductase A (Bos taurus); purified bovine MsrA, absorbance read-out; inhibition, % at 15.5 µM; actives 0.75% (n = 360,000); AID 651718, 2012;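 further: 0% = vehicle wells with enzyme and 100% = reference inhibitor wells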
MsrA conf – bovine MsrA inhibitors, retest, confirmation, biochemical, absorbance, HTS; inhibition, % at 15.5 µM; actives 41% (n = 2,300); shares compounds with MsrA inh; purified bovine MsrA, absorbance read-out;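 further: coupled to thioredoxin reductase with NADPH and selenocystamine and DMSO as substrate; 0% = vehicle only and 100% = full effect of reference inhibitor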
Numbers without * were called inactive. Unless noted, no stated cut-off is given here; in the data, active means inhibition above about 4.5%; inactive means the rest.

Screening N#CC(C(=O)c1ccco1)c1ccccn1 (stereo unspecified) returned bovine MsrA act -7.6, MC4R barr agon 0.7, MC4R antagonist 1.5, MsrA inh 5.9* and MsrA conf 3.8.
`COc1cccc(C2=CC(c3cccc(OC)c3OC)n3nnnc3N2)c1` (stereo unspecified) gave bovine MsrA act -7.8, MC4R barr agon 1.6, MC4R antagonist -7.5, MsrA inh 14.4* and MsrA conf 9.3*.
Screening N#Cc1c(SCC(=O)Nc2nccs2)sc2c(O)cc(=O)[nH]c12 returned bovine MsrA act -5.2, MC4R barr agon 0.1, MC4R antagonist -12.0, MsrA inh 4.9* and MsrA conf 2.1.
For O=C1CC(C(=O)Nc2ccc(Cl)cc2)S/C(=N\N=C\c2ccco2)N1 (stereo unspecified) the results were bovine MsrA act -5.2, MC4R barr agon 1.1, MC4R antagonist 2.0, MsrA inh 5.6* and MsrA conf 4.0.
CC(C)(C)C1CCC(=NNC(=O)CN(c2ccccc2)S(C)(=O)=O)CC1 (stereo unspecified) was read as bovine MsrA act -1.5, MC4R barr agon -0.7, MC4R antagonist 4.9 and MsrA inh 1.0.
CCNC(=O)C1(C)CCCN(Cc2csc(-c3ccc(Cl)cc3)n2)C1 (stereo unspecified) was read as bovine MsrA act -4.6, MC4R barr agon -0.3, MC4R antagonist -3.0 and MsrA inh 0.4.
Screening Cc1ccc(NCCCn2cnc(C(=O)Nc3ccc(C)c(C)c3)n2)cc1C returned bovine MsrA act 1.6, MC4R barr agon 7.6, MC4R antagonist 11.3 and MsrA inh -0.2.
Cc1cc(=O)[nH]c(N/N=C/c2ccc(Br)s2)n1 was read as bovine MsrA act -5.0, MC4R barr agon -3.3, MC4R antagonist -14.5, MsrA inh 5.5* and MsrA conf 4.1.
`CC(Nc1c([N+](=O)[O-])c(=O)oc2ccccc12)c1ccccc1` (stereo unspecified) gave bovine MsrA act -10.6, MC4R barr agon 2.3, MC4R antagonist -26.2, MsrA inh 25.2* and MsrA conf 21.3*.
COCCNC(=O)c1cc2cc3ccc(OC)cc3nc2o1 was read as bovine MsrA act -5.3, MC4R barr agon -0.3, MC4R antagonist 11.1, MsrA inh 4.8* and MsrA conf 3.7.
`O=c1oc2ccccc2c(NCc2ccccc2)c1[N+](=O)[O-]` gave bovine MsrA act -6.0, MC4R barr agon -1.3, MC4R antagonist -13.5, MsrA inh 5.8* and MsrA conf 5.0*.
COc1ccc(-c2ccc(-c3noc(-c4ccco4)n3)c(OC)n2)cc1 was read as bovine MsrA act -2.6, MC4R barr agon 8.2, MC4R antagonist 2.8 and MsrA inh 2.0.
Screening Cc1nn(C)cc1/C=C/C(=O)c1cccs1 returned bovine MsrA act -3.5, MC4R barr agon -0.8, MC4R antagonist -0.5, MsrA inh 5.4* and MsrA conf 4.4.
`COc1cc(Nc2ccc(C)cc2)c([N+](=O)[O-])nc1[N+](=O)[O-]` gave bovine MsrA act -1.5, MC4R barr agon 0.2, MC4R antagonist -9.3 and MsrA inh 2.1.
For S=c1nc(-c2ccccc2Cl)n(Cc2cccnc2)c2c1CCCC2 the results were bovine MsrA act -8.2, MC4R barr agon -0.1, MC4R antagonist 7.0, MsrA inh 5.9* and MsrA conf 4.7*.
Cc1ccsc1/C=N/NC(=O)c1ccco1 was read as bovine MsrA act -3.7, MC4R barr agon -1.1, MC4R antagonist 10.2, MsrA inh 5.6* and MsrA conf 5.8*.
`CC(=O)c1ccc(NC(=O)Nc2ccc(Br)cc2C)cc1` gave bovine MsrA act -5.5, MC4R barr agon 0.5, MC4R antagonist 3.5 and MsrA inh -0.3.
`Cc1cc(=O)[nH]c(SCC(=O)Nc2nc3ccccc3s2)n1` gave bovine MsrA act -5.0, MC4R barr agon -1.8, MC4R antagonist 5.4 and MsrA inh -0.3.
CS(=O)(=O)c1ccc(Nc2nc(C(N)Cc3ccc(C(F)(F)F)cc3)cs2)cc1 (stereo unspecified) was read as bovine MsrA act -1.5, MC4R barr agon -0.8, MC4R antagonist 11.2 and MsrA inh -1.7.
`COc1ccc(OC)c(NC(=O)CSc2ncccc2C(=O)O)c1` gave bovine MsrA act -5.0, MC4R barr agon 0.0, MC4R antagonist 0.0 and MsrA inh -0.3.
Screening CCN(CC)c1ccc(C(=O)c2ccccc2C(=O)O)c(O)c1 returned bovine MsrA act -4.5, MC4R barr agon -0.2, MC4R antagonist 14.9, MsrA inh 4.7* and MsrA conf 4.8*.
Screening CCC(=O)Oc1ccc(-c2cnc3ccccc3n2)cc1 returned bovine MsrA act -1.1, MC4R barr agon 2.8, MC4R antagonist -15.3 and MsrA inh 1.8.
O=C(N/N=C/c1ccc2c(c1)OCO2)c1ccc2c(c1)OCO2 was read as bovine MsrA act -4.6, MC4R barr agon 0.2, MC4R antagonist -4.2, MsrA inh 4.7* and MsrA conf 3.6.
For NC(=O)c1ccc(NC(=O)COC(=O)c2ccc(Cl)nc2)cc1 the results were bovine MsrA act -2.0, MC4R barr agon 0.4, MC4R antagonist 9.8 and MsrA inh -0.9.
For COc1ccc(-c2nc3ccccc3c(=O)[nH]2)cc1 the results were bovine MsrA act -0.8, MC4R barr agon 0.7, MC4R antagonist 15.7 and MsrA inh 1.5.
`COc1ccc(N(CN2C(=O)C3CC=CCC3C2=O)C(=O)c2ccco2)cc1` (stereo unspecified) gave bovine MsrA act -0.6, MC4R barr agon -1.5, MC4R antagonist -5.5 and MsrA inh 0.1.
`CCN(c1ccccc1)S(=O)(=O)c1c[nH]c2ccc([N+](=O)[O-])cc12` gave bovine MsrA act 2.8, MC4R barr agon -1.9, MC4R antagonist 6.8 and MsrA inh 0.8.
For O=c1oc2c(-c3ccc([N+](=O)[O-])cc3)cc(O)cc2s1 the results were bovine MsrA act 1.6, MC4R barr agon 2.8, MC4R antagonist -7.6, MsrA inh 7.5* and MsrA conf 0.0.
`CCOC(=O)CCCCC(=O)c1[nH]c(=O)[nH]c1CN1CCOCC1` gave bovine MsrA act -0.9, MC4R barr agon -2.2, MC4R antagonist 2.9 and MsrA inh -1.2.
`CCc1ccc2oc(C(=O)Nc3nonc3C)c(C)c2c1` gave bovine MsrA act -3.0, MC4R barr agon 1.7, MC4R antagonist -3.4 and MsrA inh 0.3.
Screening Cc1n[nH]c(=S)n1/N=C/c1ccc(OCc2ccc(Cl)cc2Cl)cc1 returned bovine MsrA act 1.8, MC4R barr agon -0.8, MC4R antagonist 5.0 and MsrA inh -0.6.
For CC(C)(C)c1cc[n+](-c2[nH]c(=O)sc2/C=N/N=C(\[O-])c2cccnc2)cc1 the results were bovine MsrA act -3.4, MC4R barr agon -0.8, MC4R antagonist -28.4, MsrA inh 5.4* and MsrA conf 5.9*.
